Bioassay records: PubChem, Sanford-Burnham Center for Chemical Genomics
Compounds with a hit are over-represented: about 3.9% of the library has one in this group of screens.
TIM10 inh – growth inhibitors of isogenic TIM10 control yeast, primary screen, counter-screen for tim10-1 yeast inhibitor project, luminescence, uHTS | S. cerevisiae TIM10 strain growth, BacTiter-Glo luminescence, 24 h | 330,000 tested, 1.4% active | inhibition, % at 10 µM;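 active means inhibition of 40% or more at the single tested concentration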;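 further: wild-type TIM10 isogenic control strain grown at permissive 25 °C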
tim10-1 inh – growth inhibitors of tim10-1 mutant yeast, primary screen, luminescence, uHTS | S. cerevisiae tim10-1 ts strain growth, BacTiter-Glo, 24 h | 330,000 tested, 2.2% active | inhibition, % at 20 µM;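 active means inhibition of at least 40%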;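 further: mutant grown at 25 °C; 0% = DMSO wells with yeast and 100% = wells holding no yeast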
tim23-1 inh – growth inhibitors of tim23-1 mutant yeast, primary screen, luminescence, uHTS; inhibition, % at 20 µM; S. cerevisiae tim23-1 growth, BacTiter-Glo luminescence, 24 h; 330,000 tested, 1.3% active; AID 463212, 2010;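 active means growth inhibition of the mutant yeast at or above 50%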;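 further: temperature-sensitive mutant grown at 25 °C; plate controls were DMSO-treated mutant yeast for no effect and medium wells lacking yeast for full effect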
UPR XBP1 act – activators of adaptive XBP1 UPR arm, primary screen, cell-based, CHO-XBP1 luciferase reporter, luminescence, uHTS. 330,000 tested, 0.33% active. activation, % at 20 µM. IRE1-XBP1 UPR activation; percent of tunicamycin response, DMSO as zero;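 active means versus positive control, 20 µM dose yields 30% or more activation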;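 further: 100% = tunicamycin at 10 µg/mL and 0% = DMSO only wells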
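Material: CHO-XBP1 cells stably carrying IRE1-XBP1-driven luciferase reporter | Medium: F12 with 10% serum | Compound dosing: 20 µM single concentration, DMSO 1% | Incubation: Overnight seeding at 37 °C, 6 h compound treatment at 37 °C | Detection: Steady-Glo luminescence read | Read-out basis: % activation of reporter signal versus tunicamycin and DMSO controls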
CHOP UPR activ – activators of apoptotic CHOP UPR arm, primary screen, cell-based, CHO-CHOP luciferase reporter, luminescence, uHTS; UPR activation; percent of tunicamycin response over DMSO baseline; activation, % at 10 µM; 330,000 tested, 0.34% active;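 active means at 10 µM dose, activation of 40% or more, normalized to positive control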;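 further: 100% = tunicamycin at 10 µg/mL and 0% = DMSO alone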
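System: CHO-CHOP luciferase reporter cell line; amount: 500 cells/well; buffer or medium: F12 medium containing 10% fetal bovine serum; incubation: 6 h compound exposure at 37 °C after overnight seeding; measured by: luciferase luminescence after 10 min with Steady-Glo reagent; evaluation: % reporter activation, DMSO baseline versus tunicamycin full activation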
* marks the source's active call; other numbers are inactive results.

SMILES	TIM10 inh	tim10-1 inh	tim23-1 inh	UPR XBP1 act	CHOP UPR activ
CN(C)c1nc(NCc2ccccc2)nc(N/N=C/c2ccc(Br)cc2)n1	17	25	11	9	2
O=C(Nc1ccc(-c2nc3ccc(NC(=O)c4cccs4)cc3[nH]2)cc1)c1cccs1	-26	-32	-18	0	1
CC(C)c1ccccc1NC(=O)Cn1c(/C=C/c2ccccc2)nc2ccccc21	-2	-1	-14	32*	12
Cc1ccc2nc(NC(=O)c3cccc(-c4cc5ccccc5oc4=O)c3)sc2c1	-10	-3	-18	122*	1
CCN1CCN(c2ccc(NC(=O)COc3ccc(Cl)cc3C)cc2)CC1	8	-1	1	-1	1
Cc1ccc(S(=O)(=O)CCC(=O)Nc2nc(-c3ccncc3)cs2)cc1	-7	11	4	-4	1
COc1cc(C(=O)O/N=C2/C=C(C)C(=O)C=C2C)cc(OC)c1OC	30	37	33	-5	96*
N#C/C(=C\c1ccc(O)c(O)c1)C(=O)NCCCc1ccccc1	-2	11	17	5	151*
N#CCC(=O)N/N=C/c1cn(Cc2ccccc2C#N)c2ccccc12	6	-8	7	3	2
CC(C)NC(C(=O)Nc1cc(Cl)cc(Cl)c1)c1ccccc1 (configuration not stated)	14	26	19	7	-2
O=C(Nc1cccc(C(F)(F)F)c1)C(SCCO)c1ccccc1 (configuration not stated)	12	14	20	-3	-1
CCN(CC(=O)Nc1ccc2c(c1)OCCO2)C(=O)c1ccc(C(F)(F)F)cc1	-8	10	18	2	3
O=C(N/N=C/c1ccccc1OC(=O)c1ccc2c(c1)OCO2)c1cccc(F)c1	15	17	17	-1	0
Cc1ccc(N/N=C2\CC(=O)c3ccccc32)cc1Cl	-12	8	42	96*	49*
CC1=C(C(=O)Nc2ccccc2)C(c2ccc(C)cc2)N=C(Nc2nc3ccccc3o2)N1 (configuration not stated)	7	-3	2	16	74*
Cc1cccc(Nc2nc(-c3ccc(O)c(O)c3)cs2)n1	19	2	12	17	100*
Cc1cc(C)c2c(=O)n(CC(=O)N3CCC(Cc4ccccc4)CC3)sc2n1	10	-69	20	-3	41*
CN(C)c1ccc(/C=C2\C(=N)N3C(=NC2=O)Sc2cc(S(C)(=O)=O)ccc23)cc1	-1	4	8	136*	16
CC(C)(C)C1=CC=C(C(C)(C)C)C(=O)C1=O	18	31	36	3	49*
Nn1c(SCC(=O)NC2CCS(=O)(=O)C2)nnc1-c1ccco1 (configuration not stated)	1	4	16	-4	2
Cc1nc(SCC(=O)Nc2ccccc2C(F)(F)F)c(C#N)c(C)c1CC(=O)c1ccc(Br)cc1	-27	-2	-16	33*	-1
CC1CC(C)CN(CCCNC(=O)c2ccc3c(c2)ncn3C2CCCC2)C1 (configuration not stated)	-10	10	-5	-3	-1
COC(=O)c1ccc2c(=O)n(Cc3ccco3)c(SCC(=O)Nc3ccc(C)c(Cl)c3)nc2c1	-6	27	-18	38*	40
O=C(CCSc1ccccc1)N1CCCC1	-2	6	-1	1	4
CCn1c2ccccc2c2cc(NC(=O)c3coc(=O)c(Br)c3)ccc21	13	1	-11	73*	100*
SMILES	TIM10 inh	tim10-1 inh	tim23-1 inh	UPR XBP1 act	CHOP UPR activ
Brc1ccc(-c2ccc(C3Nc4cccc5cccc(c45)N3)o2)cc1	1	28	29	37*	6
CCN(c1ccccc1)S(=O)(=O)c1ccc2c(c1)OCCO2	13	4	24	-1	2
CCCOc1cccc(-c2cc(C(=O)N/N=C/c3ccccn3)c3ccccc3n2)c1	27	19	41	-2	296*
COc1ccc(-c2cc(C(F)(F)F)c3c(N)c(C(=O)NCCSC)sc3n2)cc1	6	24	14	55*	1
COc1cc(/C=C/C(=O)OCC(=O)N2CCN(S(=O)(=O)c3ccc(C)cc3C)CC2)cc(Cl)c1OC	4	-4	9	-4	7
CNc1nc(Nc2ccccc2)nc(OCC(F)(F)F)n1	15	7	-21	2	-2
C/C(=N\O)c1noc(C)c1C(=O)Nc1nccs1	10	12	16	5	-2
CC(=O)Nc1cccc(C(=O)/C=C/c2ccc(/C=C/C(=O)c3cccc(NC(C)=O)c3)cc2)c1	-24	-1	-19	15	83*
CN(C)CCN(C(=O)c1ccc2ccccc2c1)c1nc2ccc(F)cc2s1	9	28	27	-2	-1
CCOc1ccc(-c2c(=O)n(OCc3ccc([N+](=O)[O-])cc3)c3ccccc3[n+]2[O-])cc1	16	19	12	36*	18
CCOc1ccccc1NC(=O)CCSc1nc2n[nH]c(C)c2c(=N)n1-c1ccccc1Cl	22	21	1	110*	7
Cc1ccc(-c2nn(-c3ccccc3)cc2CO)cc1	9	3	21	4	7
Cc1cccc(NS(=O)(=O)c2ccc(C)c(C(=O)NCC(c3cccs3)N(C)C)c2)c1 (configuration not stated)	-3	-8	-4	3	4
COC(=O)c1ccc2[nH]c3cccc(/C(=C/c4ccccc4)c4ccccc4)c3c2c1	-5	13	-1	93*	3
CNC(=O)c1c(NC(=O)c2cc(-c3cc(C)c(C)cc3O)n[nH]2)sc2c1CCCC2	1	9	14	50*	17
O=C(NCCC1=CCCCC1)c1cc(S(=O)(=O)N2CCOCC2)ccc1F	-6	18	15	-4	1
COc1cc2c(cc1OC)CN(CC(=O)Nc1ccc(F)cc1)C(C(=O)O)C2 (configuration not stated)	-6	8	1	-3	2
Cn1c(-c2cccc(F)c2)nc2c1c(=O)[nH]c(=O)n2Cc1ccccc1	-9	-10	-2	2	-2
N#Cc1cccc2c1-c1ccccc1/C2=N/NC(N)=O	-7	-3	18	0	0
O=C(NCC1CCCCC1)c1ccc([N+](=O)[O-])cc1	-1	8	18	-4	2
CC[C@@H]1C/C=C\Cc2ccccc2[C@@H](C(=O)C[C@@H](O)CC(C)=O)OC1=O	-1	-4	5	-1	-1
Nc1nonc1-n1nnc(C(=O)N/N=C/c2ccccc2Br)c1CN1CCCC1	-5	-23	-18	-5	-1
